KCNK3 inh – human KCNK3 channel inhibition, primary screen. O14649. CHO-KCNK3 thallium flux, FluxOR fluorescence; stronger effect = lower value. B-score at 10 µM. 340,000 compounds, 0.84% hits. AID 602410;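 active = B-score under library mean minus 4 SD, starting fluorescence ratio at most library mean plus 5 SD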;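 also: more negative B-score means stronger inhibition of thallium flux through KCNK3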
KCC2 mod – modulators of human KCC2 chloride dependent transport; Q9H2X9; KCC2 cells, thallium flux FluoZin-2 fluorescence; B-score of Tl+ flux slope (higher = more flux/activation; lower = inhibition) at 10 µM; 190,000 compounds, 2.2% hits;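 active = thallium flux slope and its plate-corrected score both differing from the plate sample mean at a set confidence after two filtering rounds, in either direction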;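 also: slope of fluorescence scaled to starting intensity during 10 to 20 s after thallium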
KCNK9 inh – inhibitors of human KCNK9 two-pore domain potassium channel. Q9NPC2. HEK293 KCNK9, FluxOR thallium flux fluorescence; stronger effect = lower value. B-score at 10 µM. 310,000 compounds, 1.2% hits. AID 488922;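 active = ratio B-score over 3 SD below the library mean, with starting fluorescence within 5 SD of its mean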;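 also: negative B-score means less thallium flux so channel inhibition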
KCNQ1 block – human KCNQ1 channel inhibition. 310,000 compounds, 1.3% hits. AID 2642. CHO-K1 KCNQ1, FluxOR thallium flux fluorescence; stronger effect = higher value. B-score at 10 µM. P51787;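 active = compounds whose thallium flux B-score, printed positive for inhibition, exceeds three library SD while starting fluorescence stays within three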;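 also: channel opened by potassium depolarization with thallium stimulus after 20 min compound exposure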
hERG protect – shields human hERG channel from block by proarrhythmic agents | CHO-hERG, FluxOR thallium flux, dofetilide IC70 present | 310,000 compounds, 0.51% hits | AID 1511 | activation (rescue from dofetilide block), less the hit threshold, % at 10 µM;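 active = activation above the mean of controls blocked by dofetilide plus 5 SD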;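 also: thallium influx through hERG after potassium depolarization seen as dye fluorescence rise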
Target sequence (Q12809 whole entry, looked up): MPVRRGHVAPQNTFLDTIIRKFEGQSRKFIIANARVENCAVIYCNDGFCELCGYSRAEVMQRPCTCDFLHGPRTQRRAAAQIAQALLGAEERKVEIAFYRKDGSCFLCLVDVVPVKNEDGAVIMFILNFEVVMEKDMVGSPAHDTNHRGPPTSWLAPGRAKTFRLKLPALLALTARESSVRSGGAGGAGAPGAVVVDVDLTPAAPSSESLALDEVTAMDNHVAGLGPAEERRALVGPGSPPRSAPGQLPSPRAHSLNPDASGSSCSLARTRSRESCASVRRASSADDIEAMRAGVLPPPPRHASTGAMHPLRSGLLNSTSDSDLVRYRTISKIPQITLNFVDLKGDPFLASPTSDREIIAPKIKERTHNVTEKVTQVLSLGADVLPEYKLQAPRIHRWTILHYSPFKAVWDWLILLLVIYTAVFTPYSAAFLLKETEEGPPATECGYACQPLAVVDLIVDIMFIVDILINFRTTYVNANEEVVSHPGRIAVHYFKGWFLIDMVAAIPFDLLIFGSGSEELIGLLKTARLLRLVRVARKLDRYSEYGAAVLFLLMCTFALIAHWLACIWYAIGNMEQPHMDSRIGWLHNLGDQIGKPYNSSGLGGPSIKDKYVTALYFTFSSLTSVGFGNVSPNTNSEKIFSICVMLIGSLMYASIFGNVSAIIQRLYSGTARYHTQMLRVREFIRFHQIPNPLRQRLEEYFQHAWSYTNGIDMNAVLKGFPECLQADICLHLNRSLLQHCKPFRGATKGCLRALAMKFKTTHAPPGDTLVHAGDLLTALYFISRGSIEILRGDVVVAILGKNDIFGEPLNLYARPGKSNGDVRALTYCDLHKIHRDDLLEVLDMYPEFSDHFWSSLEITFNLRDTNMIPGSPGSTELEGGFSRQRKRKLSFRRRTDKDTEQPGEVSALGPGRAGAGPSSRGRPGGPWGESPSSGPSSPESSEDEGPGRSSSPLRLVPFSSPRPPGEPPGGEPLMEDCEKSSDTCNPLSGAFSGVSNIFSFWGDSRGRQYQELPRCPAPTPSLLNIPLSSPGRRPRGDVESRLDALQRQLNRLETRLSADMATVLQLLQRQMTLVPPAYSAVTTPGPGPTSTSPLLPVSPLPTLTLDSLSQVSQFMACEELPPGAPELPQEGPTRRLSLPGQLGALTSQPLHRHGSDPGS
KCNQ1 pot – potentiates or activates the human KCNQ1 potassium channel | B-score at 10 µM | CHO-K1 KCNQ1, thallium flux FluxOR fluorescence; stronger effect = higher value | P51787 | 310,000 compounds, 0.35% hits;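 active = fluorescence ratio B-score, a plate-corrected score, at least three library SD, with initial intensity B-score within 5 SD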
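Assay system: CHO-K1 cells stably expressing KCNQ1; Medium: assay buffer with matched DMSO; Also added: K+/Tl+ depolarizing stimulus; Dosing: single dose; Timing: dye 90 min, compound 20 min, room temperature; Measured by: kinetic FluxOR thallium fluorescence, 10-s 1-Hz baseline, 110-s post-stimulus read; Read-out: peak-minus-minimum fluorescence over initial fluorescence, negative-control normalized, B-scored.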
Numbers stand for hits. Shown are actives, neighbours in structure and some others; about 4.1% of the full set was active somewhere.

How did COc1ccc(N(Cc2cc3cccc(C)c3[nH]c2=O)S(=O)(=O)c2ccc(Cl)cc2)cc1 do in these assays?
KCNK3 inh: inactive; KCNK9 inh: -7.5; KCNQ1 block: inactive; hERG protect: inactive; KCNQ1 pot: inactive

How did O=C(NNC(=O)c1cc(-c2ccccc2)n(-c2ccccc2)n1)c1cccc([N+](=O)[O-])c1 do in these assays?
KCNK3 inh: inactive; KCC2 mod: 14.6; KCNK9 inh: inactive; KCNQ1 block: inactive; hERG protect: inactive; KCNQ1 pot: inactive

Results for NC(=O)COC(=O)c1cc([N+](=O)[O-])ccc1NCCO ?
KCNK3 inh: inactive; KCC2 mod: inactive; KCNK9 inh: inactive; KCNQ1 block: inactive; hERG protect: inactive; KCNQ1 pot: inactive

Results for Cc1cc(=O)c2c(o1)C(=O)c1occc1C2=O ?
KCNK3 inh: inactive

What do the screens show for `CCCOC(=O)/C(C(N)=NCc1ccccc1)=C(\O)OCCC`?
KCNK3 inh: inactive; KCC2 mod: inactive; KCNK9 inh: -6.59; KCNQ1 block: inactive; hERG protect: inactive; KCNQ1 pot: inactive

What do the screens show for `Cc1cc(Cl)n2c(nc3ccccc32)c1C#N`?
KCNK3 inh: inactive; KCC2 mod: inactive; KCNK9 inh: inactive; KCNQ1 block: 6; hERG protect: inactive; KCNQ1 pot: inactive

What do the screens show for `Cc1cc(C)c(NC(=O)CSc2nnc(CNC(=O)c3ccco3)o2)c(C)c1`?
KCNK3 inh: inactive; KCNK9 inh: inactive; KCNQ1 block: inactive; hERG protect: inactive; KCNQ1 pot: inactive

What do the screens show for `CC(C)(C)C(=O)N1CCCC1C(=O)O` (centres undefined)?
KCNK3 inh: inactive; KCNK9 inh: inactive; KCNQ1 block: inactive; hERG protect: 4.9; KCNQ1 pot: inactive

Results for CCn1c(SCC(=O)Nc2ccccc2N2CCCCC2)nc2c1c(=O)n(C)c(=O)n2C ?
KCNK3 inh: inactive; KCC2 mod: inactive; KCNK9 inh: inactive; KCNQ1 block: inactive; hERG protect: inactive; KCNQ1 pot: inactive

How did Cc1cccc(N2CCN(C(=O)CNC(=O)c3cccc([N+](=O)[O-])c3)CC2)c1C do in these assays?
KCNK3 inh: inactive; KCNK9 inh: inactive; KCNQ1 block: inactive; hERG protect: 11.7; KCNQ1 pot: inactive

Results for O=S(=O)(Nc1cccc2nsnc12)c1ccccc1 ?
KCNK3 inh: inactive; KCC2 mod: inactive; KCNK9 inh: inactive; KCNQ1 block: inactive; hERG protect: inactive; KCNQ1 pot: inactive

How did Cc1nc(SCC(=O)c2ccccc2)c(C#N)c(-c2ccco2)c1C(=O)NCc1ccco1 do in these assays?
KCNK3 inh: inactive; KCC2 mod: inactive; KCNK9 inh: inactive; KCNQ1 block: 6; hERG protect: inactive; KCNQ1 pot: inactive

What do the screens show for `CC(=C/c1ccccc1)/C=C1/SC(N2CCOCC2)=NC1=O`?
KCNK3 inh: inactive; KCC2 mod: inactive; KCNK9 inh: inactive; KCNQ1 block: 6; hERG protect: inactive; KCNQ1 pot: inactive

What do the screens show for `CCOC(=O)N1CCN(S(=O)(=O)c2ccc3c(c2)OCC(=O)N3)CC1`?
KCNK3 inh: inactive; KCC2 mod: inactive; KCNK9 inh: inactive; KCNQ1 block: inactive; hERG protect: 10.1; KCNQ1 pot: inactive

How did COc1ccc(-c2cc(-c3ccccc3)nc(SCC(=O)Nc3nccs3)c2C#N)cc1 do in these assays?
KCNK3 inh: inactive; KCC2 mod: inactive; KCNK9 inh: inactive; KCNQ1 block: inactive; hERG protect: inactive; KCNQ1 pot: inactive

Results for CC(C)C(=O)Nc1ccc(NC(=O)CCc2ccccc2)cn1 ?
KCNK3 inh: inactive; KCC2 mod: inactive; KCNK9 inh: inactive; KCNQ1 block: inactive; hERG protect: 9.1; KCNQ1 pot: inactive

Results for Cc1ccc(CNC(=O)CSc2nnc(CNC(=O)c3ccccc3)o2)cc1 ?
KCNK3 inh: inactive; KCNK9 inh: inactive; KCNQ1 block: inactive; hERG protect: inactive; KCNQ1 pot: inactive

Results for O=C(NNC(=S)Nc1cccc(C(F)(F)F)c1)c1cccc(Cl)c1 ?
KCNK3 inh: inactive; KCC2 mod: 5.8; KCNK9 inh: inactive; KCNQ1 block: inactive; hERG protect: inactive; KCNQ1 pot: inactive

From PubChem BioAssay
